How the values were obtained:
healthy subjects = assay: Clinical safety: adverse events, ECG, laboratory tests; type: in vivo, human
[1] = Dog plasma protein binding; type: in vitro ADME; conditions: equilibrium dialysis of dog plasma
Procedure, shortened: (§1)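 Fraction unbound was determined in vitro by equilibrium dialysis of mouse brain homogenate or dog plasma. Unbound concentrations were derived by multiplying the total measured concentrations by this fraction unbound.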

patients with mild AD = conditions: Phase II study; cited from earlier work
[2] = tested on: PDAPP primary cortical neurons; assay: PDAPP neuronal cytotoxicity; type: cell-based, mouse
Procedure, shortened: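 Primary cortical neurons from gestational-day-16 PDAPP (APP V717F) embryos were grown at 15×10^4 cells/well in DMEM/F12 (1:1) with B27. Cells were exposed to test compound for 24 h at 37°C. Viability was read by MTT assay as absorbance at 595 nm.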

[3] = tested on: CSF Aβ1–40 and Aβ1–42 in healthy subjects; assay: Clinical single-dose CSF Aβ pharmacodynamics; type: in vivo, human
Procedure, shortened: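 Healthy subjects received single doses of 1.6, 10 or 26 mg or placebo. Serial CSF was drawn through an indwelling subarachnoid lumbar catheter from 4 h pre-dose to 36 h post-dose. For each subject, the time of the lowest observed Aβ1–40 and Aβ1–42 concentration, the change from baseline at nadir and the 24 h time-averaged change from baseline were reported.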

[4] = target: Porcine gastric mucosa pepsin (Sus scrofa, UniProt P00791); assay: Pepsin FRET assay; type: biochemical; conditions: read-out: Pepsin FRET Assay Absolute IC50; n = 2; value (SD)
[5] = tested on: CSF Aβ1–40, Aβ1–42, sAβPPα, sAβPPβ in healthy subjects; assay: Clinical multiple-dose CSF pharmacodynamics; type: in vivo, human
[6] = Brain homogenate protein binding; type: in vitro ADME, mouse; conditions: equilibrium dialysis
Procedure, shortened: as §1

[7] = Clinical single-dose plasma pharmacokinetics; type: in vivo, human; conditions: for Cmax / AUC (0∞) / t1/2 / CLR: geometric mean (CV%); for tmax: median (range)
Procedure, shortened: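 Healthy subjects received single oral doses of placebo or 0.1 mg (n = 3 per group), or 0.4, 1.6, 5, 15 or 45 mg (n = 8 per group). Plasma was sampled immediately pre-dose and up to 120 h post-dose. Reported parameters were Cmax, tmax, terminal t1/2, AUC0–∞, clearance and apparent volume of distribution.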

[8] = Clinical multiple-dose pharmacokinetics; type: in vivo, human; conditions: for AUCτ,ss / CLR / t1/2 / tmax: day 14; for AUCτ,ss / CLR / t1/2 / Cmax: geometric mean (CV%); for tmax: median (range); for Cmax: day 14 steady state
Procedure, shortened: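 Healthy subjects took daily oral doses for 14 days. Plasma was sampled up to 24 h after the first dose, before the day-14 dose and up to 120 h after it, plus pre-dose troughs every 2 days to assess steady state. Clearance, apparent volume, tmax and t1/2 were reported. Accumulation ratio = AUCτ,ss divided by first-dose AUCτ, per subject.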

[9] = tested on: Aβ1-x in plasma and CSF of beagle dogs; assay: Pharmacodynamics in cannulated beagle dogs; type: in vivo, dog; conditions: 1.5 mg/kg oral
Procedure, shortened: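 Six male cannulated beagle dogs received a single 1.5 mg/kg oral dose in 1% hydroxyethylcellulose. Plasma was sampled pre-dose and at 0.5–48 h. CSF was sampled 0.5 h pre-dose (baseline) and at 3, 6, 9, 24 and 48 h. Aβ1–x was measured by sandwich ELISA (m266.2 capture, biotinylated 3D6 reporter), averaged across dogs and expressed relative to baseline. Statistics: ANOVA with Tukey post hoc.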

[10] = 1 mg daily for 14 days, 24 h after final dose
[11] = 26 mg daily for 14 days, samples below LLOQ assigned one-half the LLOQ

Porcine gastric mucosa pepsin, sequence (P00791 60-385): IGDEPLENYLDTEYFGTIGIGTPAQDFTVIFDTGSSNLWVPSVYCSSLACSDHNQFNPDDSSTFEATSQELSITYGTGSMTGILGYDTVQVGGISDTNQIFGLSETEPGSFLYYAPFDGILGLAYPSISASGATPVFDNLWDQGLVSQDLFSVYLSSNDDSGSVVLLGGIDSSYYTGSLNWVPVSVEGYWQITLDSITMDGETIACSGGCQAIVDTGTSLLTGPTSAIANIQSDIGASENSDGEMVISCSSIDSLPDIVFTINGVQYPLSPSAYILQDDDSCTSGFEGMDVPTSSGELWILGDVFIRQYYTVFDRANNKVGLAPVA

## COc1cnc(C(=O)Nc2ccc(F)c([C@]34CN(c5ncc(F)cn5)C[C@H]3CSC(N)=N4)c2)cn1 [LY3202626]
Healthy subjects; Phase 1 study
  tolerability: generally well tolerated
Healthy subjects; healthy subjects, Phase 1
  clinical laboratory tests, including liver functions tests: no clinically significant findings
  electrocardiograms (including QTc interval), ophthalmologic examinations, alertness and attention: no clinically significant changes
Healthy subjects; multiple doses 1 mg, N = 9
  Abnormal dreams: number of adverse events (number of subjects): 1 (1)
  Burning sensation: number of adverse events (number of subjects): 1 (1)
  Constipation: number of adverse events (number of subjects): 0 (0)
  Dizziness: number of adverse events (number of subjects): 0 (0)
  Dysgeusia: number of adverse events (number of subjects): 1 (1)
  Feces discoloured: number of adverse events (number of subjects): 0 (0)
  Headache: number of adverse events (number of subjects): 0 (0)
  Memory impairment: number of adverse events (number of subjects): 0 (0)
  Nightmare: number of adverse events (number of subjects): 1 (1)
  Post-lumbar puncture syndrome: number of adverse events (number of subjects): 1 (1)
  Postural orthostatic tachycardia syndrome: number of adverse events (number of subjects): 0 (0)
  Sunburn: number of adverse events (number of subjects): 0 (0)
Healthy subjects; multiple doses 6 mg, N = 9
  Abnormal dreams: number of adverse events (number of subjects): 0 (0)
  Burning sensation: number of adverse events (number of subjects): 0 (0)
  Constipation: number of adverse events (number of subjects): 1 (1)
  Dizziness: number of adverse events (number of subjects): 0 (0)
  Dysgeusia: number of adverse events (number of subjects): 0 (0)
  Feces discoloured: number of adverse events (number of subjects): 2 (2)
  Headache: number of adverse events (number of subjects): 0 (0)
  Memory impairment: number of adverse events (number of subjects): 0 (0)
  Nightmare: number of adverse events (number of subjects): 0 (0)
  Post-lumbar puncture syndrome: number of adverse events (number of subjects): 0 (0)
  Postural orthostatic tachycardia syndrome: number of adverse events (number of subjects): 0 (0)
  Sunburn: number of adverse events (number of subjects): 0 (0)
Healthy subjects; multiple doses 26 mg, n = 9
  Abnormal dreams: number of adverse events (number of subjects): 0 (0)
  Burning sensation: number of adverse events (number of subjects): 0 (0)
  Constipation: number of adverse events (number of subjects): 0 (0)
  Dizziness: number of adverse events (number of subjects): 2 (2)
  Dysgeusia: number of adverse events (number of subjects): 0 (0)
  Feces discoloured: number of adverse events (number of subjects): 9 (9)
  Headache: number of adverse events (number of subjects): 0 (0)
  Memory impairment: number of adverse events (number of subjects): 1 (1)
  Nightmare: number of adverse events (number of subjects): 0 (0)
  Post-lumbar puncture syndrome: number of adverse events (number of subjects): 0 (0)
  Postural orthostatic tachycardia syndrome: number of adverse events (number of subjects): 1 (1)
  Sunburn: number of adverse events (number of subjects): 0 (0)
Healthy subjects; up to a single dose of 45 mg or multiple doses of 26 mg
  serious adverse events: no serious adverse events
[1]
  dog plasma free fraction: 0.009
Patients with mild AD
  hepatotoxicity: no evidence of hepatotoxicity
[2]; read-out: EC50 for inducing cytotoxicity in PDAPP neurons, MTT
  EC50: > 100 µM
[2]; read-out: PDAPP 1° Neuron Cytotox Relative IC50, n = 1/7
  IC50: > 100 µM
[3]; single dose 1.6 mg
  CSF Aβ1–42 mean reduction from baseline at nadir: –33.4%
  time of mean nadir of CSF Aβ1–42: approximately 10 h
[3]; single dose 26 mg
  CSF Aβ1–42 mean reduction from baseline at nadir: –71.6%
  time of mean nadir of CSF Aβ1–42: approximately 28 h
[4]
  IC50: > 14 µM
[5]; [10]
  decrease in CSF Aβ1–40 from baseline: approximately 50%
  decrease in CSF Aβ1–42 from baseline: approximately 50%
[5]; 12 mg QD
  lowering of CSF Aβ species, modeling of the clinical data: at least 90%
[5]; 26 mg daily for 14 days
  increase in CSF sAβPPα from baseline: 111%
  reduction in CSF sAβPPβ from baseline: 92.7%
[5]; [11]
  reduction in CSF Aβ1–40 from baseline: approximately 94%
  reduction in CSF Aβ1–42 from baseline: approximately 94%
[5]; multiple doses of 6 mg
  decrease in CSF sAβPPβ: more than 70%
[6]
  free fraction in brain homogenate: 0.026
[7]; healthy subjects, across dose levels
  Renal clearance: approximately 1 L/h
[7]; healthy subjects, across dose levels except 15 mg
  Apparent oral clearance: approximately 26 L/h
[7]; healthy subjects, single oral doses, plasma
  terminal t1/2: approximately 20 h
[7]; single dose 0.1 mg, n = 3
  Cmax: 0.169 (50) ng/mL
[7]; single dose 0.1 mg
  tmax: 3.08 (3.00–6.00) h
[7]; single dose 0.4 mg, n = 8
  Cmax: 0.486 (81) ng/mL
[7]; single dose 0.4 mg
  tmax: 3.55 (3.00–8.00) h
[7]; single dose 1.6 mg, n = 8
  Cmax: 2.89 (70) ng/mL
[7]; single dose 1.6 mg
  AUC (0∞): 60.6 (49) ng·h/mL
  t1/2: 23.0 (21) h
  tmax: 3.00 (3.00–4.00) h
[7]; single dose 5 mg, n = 8
  Cmax: 7.91 (56) ng/mL
[7]; single dose 5 mg
  AUC (0∞): 197 (38) ng·h/mL
  CLR: 1.09 (64) L/h
  t1/2: 19.8 (42) h
  tmax: 4.03 (2.90–24.12) h
[7]; single dose 15 mg, n = 8
  Cmax: 21.3 (77) ng/mL
[7]; single dose 15 mg
  AUC (0∞): 393 (84) ng·h/mL
  CLR: 0.829 (37) L/h
  t1/2: 19.5 (25) h
  tmax: 3.01 (1.98–4.00) h
[7]; single dose 45 mg, n = 8
  Cmax: 92.5 (47) ng/mL
[7]; single dose 45 mg
  AUC (0∞): 1680 (34) ng·h/mL
  CLR: 1.03 (53) L/h
  t1/2: 21.5 (19) h
  tmax: 2.54 (2.00–4.07) h
[8]; multiple dose 1 mg
  AUCτ,ss: 38.6 (25) ng·h/mL
  CLR: 1.61 (46) L/h
  t1/2: 33.1 (38) h
  tmax: 4.04 (3.98–4.23) h
[8]; multiple dose 1 mg, n = 8
  Cmax: 2.57 (25) ng/mL
[8]; multiple dose 6 mg
  AUCτ,ss: 151 (54) ng·h/mL
  CLR: 1.09 (86) L/h
  t1/2: 38.1 (29) h
  tmax: 3.87 (1.95–4.00) h
[8]; multiple dose 6 mg, n = 9
  Cmax: 11.2 (71) ng/mL
[8]; multiple dose 26 mg
  AUCτ,ss: 1020 (50) ng·h/mL
  CLR: 1.29 (39) L/h
  t1/2: 46.3 (25) h
  tmax: 4.03 (2.00–5.78) h
[8]; multiple dose 26 mg, n = 9
  Cmax: 72.8 (61) ng/mL
[9]
  time CSF Aβ1-x remained significantly suppressed after dosing: 24 h
[9]; 9 h time point
  maximal reduction of CSF Aβ1-x: ~80%
[9]; 48 h time point
  reduction of plasma Aβ1-x: approximately 40%
[9]; by 2 h after dosing, vs baseline
  suppression of plasma Aβ1-x levels: up to 80%
